Here are results for seven compounds from ChEMBL document CHEMBL1138185, “Discovery of protein phosphatase 2C inhibitors by virtual screening” (J Med Chem, 2006).

Assay [1] can be described thus: Inhibition of PP2A. In outline: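 Substrate: DARPP-32 pThr34, from rat DARPP-32 expressed in E. coli as a His-tag fusion and phosphorylated by PKA with γ-32P-ATP. Enzyme: PP2A trimer partially purified from rat brain. Duplicate reactions, 10 min at room temperature, stopped with TCA. Supernatant and pellet 32P counted by Cerenkov.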
Assay [2] has as its target Protein phosphatase 1A (Rattus norvegicus) (UniProt P20650). Kind of assay: Inhibition of PP2C alpha at 100 uM.
Assay [3] in a line: Inhibition of PP1 at 100 uM. In outline: (§1)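 PP1 catalytic fragment acting on 32P-labeled phosphorylase a, which was made from rabbit muscle phosphorylase b with phosphorylase kinase. Duplicate reactions were started with substrate, run 10 min at room temperature and stopped with TCA. Released 32P measured by Cerenkov counting.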
Assay [4] deals with Calcineurin PP2B (Rattus norvegicus). Kind of assay: Inhibition of PP2B.
Assay [5] is described as follows: Inhibition of PP1. Put shortly:
as §1

Assay [6] concerns the target Protein phosphatase 1A (Rattus norvegicus) (UniProt P20650). As to the kind of experiment: Inhibition of PP2C alpha.

Activity calls are given as the source filed them. The rule behind the calls is not given here.

Chain of Protein phosphatase 1A (Rattus norvegicus) (P20650 whole entry, looked up, the tested form may be a part): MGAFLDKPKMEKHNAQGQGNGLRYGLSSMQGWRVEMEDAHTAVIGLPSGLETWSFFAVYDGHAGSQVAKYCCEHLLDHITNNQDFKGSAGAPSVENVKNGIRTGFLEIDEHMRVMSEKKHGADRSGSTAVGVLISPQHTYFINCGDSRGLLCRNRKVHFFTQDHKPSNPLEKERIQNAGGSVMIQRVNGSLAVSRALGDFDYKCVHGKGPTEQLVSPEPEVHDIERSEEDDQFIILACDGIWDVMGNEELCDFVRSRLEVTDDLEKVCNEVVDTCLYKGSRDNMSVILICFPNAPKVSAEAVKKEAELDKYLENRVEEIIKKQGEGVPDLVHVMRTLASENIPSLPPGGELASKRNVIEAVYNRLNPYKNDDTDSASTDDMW

As to `CC1Oc2cc3c(-c4c(O)cc(O)c5c(O)c6c(cc45)OC(C)C(C)C6=O)c(O)cc(O)c3c(O)c2C(=O)C1C` (configuration not stated), the result in assay [1] was Active.
As usually defined, the inhibition is the share of the control response that was lost under treatment. Low readings indicate little suppression, high ones strong suppression. As for `CC(C)CC(N)C(=O)Nc1ccc2ccccc2c1` (configuration not stated), in assay [2], the inhibition is > 30%.
Consider `Cc1cc(N)c2cc(NC(=O)Nc3ccc4nc(C)cc(N)c4c3)ccc2n1`, for which the inhibition in assay [2] is > 30%. The result in assay [1] and in assay [3] was Active.
As for `CCCCCCCCCCCC1N=C(N)N=C(N)N1c1cccc(Br)c1` (configuration not stated), the result in assay [1] was Active.
`Ic1ccc2c(c1)N(c1ccccc1)c1cc(Nc3ccc4nc5ccc(I)cc5[n+](-c5ccccc5)c4c3)ccc1N2`: in assay [2], the inhibition was > 50%.
As a reminder, the IC50 is the concentration needed to halve the response being measured. In the case of `CC1(C)N=C(N)N=C(N)N1c1ccc(CCCCc2ccccc2)cc1`, the 50% inhibitory concentration (IC50) in assay [4], in assay [5] and in assay [1] was 50 µM in each case.
Take `C/N=C(N)/N=C(\N)Nc1cc2ccccc2c2ccccc12`: the inhibition in assay [2] is > 50%. Moreover, half-maximal inhibition in assay [6] (IC50) was put at 20 µM.
